This note sets out measurements from publication PMC10392812 (Journal of the American Chemical Society, 2023).

In general, IC50 refers to the concentration that gives 50% inhibition. A lower IC50 goes with greater potency.

SMILES strings stand for the structures.

The target of the experiment is T1, EDC3 (Homo sapiens, UniProt Q96F86).
T1 sequence (Q96F86 1-508): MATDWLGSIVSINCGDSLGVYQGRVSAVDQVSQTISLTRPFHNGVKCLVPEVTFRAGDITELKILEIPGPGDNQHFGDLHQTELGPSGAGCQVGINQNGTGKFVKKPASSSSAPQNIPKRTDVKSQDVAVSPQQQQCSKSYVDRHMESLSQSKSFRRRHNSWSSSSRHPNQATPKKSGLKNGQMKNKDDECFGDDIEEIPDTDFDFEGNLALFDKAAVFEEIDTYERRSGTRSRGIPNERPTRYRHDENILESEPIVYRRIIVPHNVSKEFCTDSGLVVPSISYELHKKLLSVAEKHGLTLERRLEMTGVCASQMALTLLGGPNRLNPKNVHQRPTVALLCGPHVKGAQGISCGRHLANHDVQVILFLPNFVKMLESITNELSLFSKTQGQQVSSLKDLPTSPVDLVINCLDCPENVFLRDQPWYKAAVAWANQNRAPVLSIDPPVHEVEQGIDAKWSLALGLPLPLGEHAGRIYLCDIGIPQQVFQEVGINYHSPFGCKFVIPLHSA
As to the kind of experiment: competitive gel-based ABPP in situ. The format is cell-based. The method in brief:
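Recombinant EDC3-expressing HEK293T cells pretreated with test compound (0.1–100 µM, 2 h); lysed, and soluble proteomes labelled with HHS-465 Tyr/Lys-reactive sulfonyl-triazole probe (100 µM, 1 h, RT). CuAAC to rhodamine-azide, SDS-PAGE and in-gel fluorescence scanning. IC50 estimated from dose-dependent loss of EDC3 probe labelling; mean ± SEM, n = 3 biologically independent replicates.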

Compound `COc1ccc(S(=O)(=O)n2cc(CS(C)(=O)=O)nn2)cc1` [AHL-030] returned an IC50 of approximately 6 µM.
